Reference: ChEMBL document CHEMBL3526015, “Metabolism of the c-Fos/activator protein-1 inhibitor T-5224 by multiple human UDP-glucuronosyltransferase isoforms” (Drug Metab Dispos, 2011)

What was measured:
[1] = target: T1, UDP-glucuronosyltransferase 1A1 (Homo sapiens, UniProt P22309); assay: Drug metabolism assessed as Vmax/Km ratio for human UGT1A1-mediated T-5224 hydroxyl O-glucuronide formation per mg protein after 10 to 60 mins in presence of UDP-glucuronic acid by HPLC method; type: ADME; details: recombinant enzyme
T1 sequence (P22309 whole entry): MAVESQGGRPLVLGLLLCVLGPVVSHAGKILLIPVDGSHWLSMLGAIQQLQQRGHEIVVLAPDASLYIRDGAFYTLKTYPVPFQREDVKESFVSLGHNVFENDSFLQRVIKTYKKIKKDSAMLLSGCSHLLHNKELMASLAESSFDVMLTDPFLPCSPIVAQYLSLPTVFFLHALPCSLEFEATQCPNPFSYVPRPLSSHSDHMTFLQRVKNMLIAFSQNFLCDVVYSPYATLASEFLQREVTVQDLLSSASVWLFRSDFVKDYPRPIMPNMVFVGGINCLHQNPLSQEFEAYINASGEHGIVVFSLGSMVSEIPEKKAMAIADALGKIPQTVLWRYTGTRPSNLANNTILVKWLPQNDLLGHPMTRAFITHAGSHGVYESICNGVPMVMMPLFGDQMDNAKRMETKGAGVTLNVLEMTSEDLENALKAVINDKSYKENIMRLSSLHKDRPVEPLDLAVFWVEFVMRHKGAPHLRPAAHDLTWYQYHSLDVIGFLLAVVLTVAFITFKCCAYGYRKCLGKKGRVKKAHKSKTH
How it was run: (§1)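 Kinetics used recombinant UGT1A1, 1A3 or 1A8 (0.1 mg protein/mL) with T-5224 at 1–50 μM, 2 mM UDPGA and 60 min at 37°C, in triplicate. G2/G3 were measured by HPLC at 290 nm and fitted to a substrate-inhibition model (Vmax, Km, Ksi). UGT content was quantified by immunoblot, and kcat = Vmax/E0 was derived from it.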

Liver microsome [2] = assay: Drug metabolism in human liver microsomes assessed as T-5224 hydroxyl O-glucuronide formation per mg protein after 10 to 60 mins by HPLC method; type: ADME
How it was run: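 Pooled liver (0.5 mg protein/mL) or intestinal (0.25 mg protein/mL) microsomes in 50 mM Tris-HCl pH 7.5, 8 mM MgCl2, alamethicin, 2% DMSO. T-5224 at 1–50 μM, 5 min preincubation at 37°C, started with 2 mM UDPGA. Incubated 10 min, or 20 min for intestinal microsomes at 1–5 μM. Acetonitrile stop, glucuronides by HPLC at 290 nm. Triplicates fitted to a substrate-inhibition model.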

[3] = target: T1, UDP-glucuronosyltransferase 1A1; assay: Substrate inhibition of human UGT1A1-mediated T-5224 acyl O-glucuronide formation after 10 to 60 mins in presence of UDP-glucuronic acid by HPLC method; type: ADME
How it was run: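 Recombinant human UGT1A1, UGT1A3 or UGT1A8 from baculovirus-infected insect cells (0.1 mg protein/mL) in 50 mM Tris-HCl pH 7.5, 8 mM MgCl2, alamethicin, 2% DMSO. T-5224 at 1–50 μM with 2 mM UDPGA for 60 min at 37°C. HPLC with UV at 290 nm. Triplicates fitted to a substrate-inhibition model. kcat uses UGT content quantified by immunoblot against recombinant UGT1A1/UGT2B4 standards.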

[4] = target: T1, UDP-glucuronosyltransferase 1A1; assay: Drug metabolism assessed as Vmax/Km ratio for human UGT1A1-mediated T-5224 acyl O-glucuronide formation per mg protein after 10 to 60 mins in presence of UDP-glucuronic acid by HPLC method; type: ADME; details: recombinant enzyme; how it was run: as §1
[5] = target: T2, UDP-glucuronosyltransferase 1A8 (Homo sapiens, UniProt Q9HAW9); assay: Drug metabolism assessed as human UGT1A8-mediated T-5224 hydroxyl O-glucuronide formation at 5 to 50 uM after 60 mins in presence of UDP-glucuronic acid by HPLC method; type: ADME; details: recombinant enzyme, 1 h
T2 sequence (Q9HAW9 whole entry): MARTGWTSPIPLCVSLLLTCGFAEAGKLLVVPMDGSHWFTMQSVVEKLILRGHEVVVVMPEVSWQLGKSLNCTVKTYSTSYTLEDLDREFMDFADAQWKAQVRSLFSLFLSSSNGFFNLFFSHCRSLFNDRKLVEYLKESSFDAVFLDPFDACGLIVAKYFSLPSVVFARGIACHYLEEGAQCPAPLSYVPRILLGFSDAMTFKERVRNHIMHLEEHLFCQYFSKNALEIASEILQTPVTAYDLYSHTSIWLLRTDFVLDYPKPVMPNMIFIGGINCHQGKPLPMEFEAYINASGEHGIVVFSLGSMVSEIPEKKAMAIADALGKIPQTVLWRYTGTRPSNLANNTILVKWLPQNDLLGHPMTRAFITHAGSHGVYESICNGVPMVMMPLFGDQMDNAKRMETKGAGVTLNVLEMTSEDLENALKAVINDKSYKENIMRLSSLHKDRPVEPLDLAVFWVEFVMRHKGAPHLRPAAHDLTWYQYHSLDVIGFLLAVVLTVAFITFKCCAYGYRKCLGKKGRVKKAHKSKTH

Liver microsome [6] = assay: Drug metabolism in pooled human liver microsomes assessed as T-5224 acyl O-glucuronide formation in presence of UDPGA by LC-MS/MS method; type: ADME
Liver microsome [7] = assay: Drug metabolism in human liver microsomes assessed as T-5224 acyl O-glucuronide formation per mg protein after 10 to 60 mins by HPLC method; type: ADME
How it was run: (§2)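 Pooled liver microsomes (0.5 mg/mL) were incubated 10 min. Pooled intestinal microsomes (0.25 mg/mL) ran 10 min at T-5224 10–50 μM and 20 min at 1–5 μM. Buffer was 50 mM Tris-HCl pH 7.5 with 8 mM MgCl2, alamethicin and 2 mM UDPGA, at 37°C, in triplicate. Glucuronides G2/G3 were read by HPLC at 290 nm and fitted for Vmax/Km.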

Liver microsome [8] = assay: Drug metabolism in human liver microsomes assessed as T-5224 acyl O-glucuronide formation after 10 to 60 mins by HPLC method; type: ADME; how it was run: as §2
[9] = Drug metabolism in human intestinal microsomes assessed as T-5224 acyl O-glucuronide formation after 10 to 60 mins by HPLC method; type: ADME, Intestine, Microsome; how it was run: as §2
[10] = Drug metabolism assessed as human CYP2C9*1-mediated metabolite formation at 2 uM after 30 mins by HPLC method; type: ADME; details: 0.5 h
How it was run: (§3)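 Each recombinant human P450 was used at 50 pmol/mL with an NADPH-generating system and 2 μM 14C-T-5224 (0.5% DMSO final). Buffer was 100 mM Tris-HCl pH 7.5, except 100 mM potassium phosphate pH 7.4 for CYP2A6 and CYP2C9*1. Incubation ran 30 min at 37°C and was stopped with acetonitrile/methanol. Radioactive metabolite peaks were detected by C18 HPLC.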

Cytochrome P450 2E1 = Cytochrome P450 2E1 (Homo sapiens, UniProt P05181); assay: Drug metabolism assessed as human CYP2E1-mediated metabolite formation at 2 uM after 30 mins by HPLC method; type: ADME; details: recombinant enzyme, 0.5 h; how it was run: as §3
[11] = target: T1, UDP-glucuronosyltransferase 1A1; assay: Drug metabolism assessed as human UGT1A1-mediated T-5224 acyl O-glucuronide formation at 5 to 50 uM after 60 mins in presence of UDP-glucuronic acid by HPLC method; type: ADME; details: recombinant enzyme, 1 h

Sequence of Cytochrome P450 2E1 (P05181 whole entry): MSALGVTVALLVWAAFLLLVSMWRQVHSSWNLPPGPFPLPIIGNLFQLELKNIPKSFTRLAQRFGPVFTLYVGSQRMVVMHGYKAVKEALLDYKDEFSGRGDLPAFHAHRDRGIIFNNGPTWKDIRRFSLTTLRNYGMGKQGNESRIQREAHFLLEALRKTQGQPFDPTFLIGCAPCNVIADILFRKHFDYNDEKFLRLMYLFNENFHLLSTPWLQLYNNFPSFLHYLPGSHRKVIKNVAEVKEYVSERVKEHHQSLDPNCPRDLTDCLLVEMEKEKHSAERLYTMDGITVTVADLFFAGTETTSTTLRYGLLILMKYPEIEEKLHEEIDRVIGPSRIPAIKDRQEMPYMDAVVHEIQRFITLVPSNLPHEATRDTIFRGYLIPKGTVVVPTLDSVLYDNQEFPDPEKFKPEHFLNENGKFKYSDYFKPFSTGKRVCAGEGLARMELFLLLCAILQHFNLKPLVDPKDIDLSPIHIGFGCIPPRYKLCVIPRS

O=C(O)CCc1cc(C(=O)c2ccc(OC3CCCC3)cc2O)ccc1OCc1ccc2c(O)noc2c1
Vmax/Km [1]: 26.2 µL/min | Vmax (Liver microsome [2]): 305 pmol/min | Ki [3]: 1540 nM | Vmax/Km [4]: 83.9 µL/min | Drug metabolism [5]: metabolite_detected | Drug metabolism (Liver microsome [6]): metabolite_detected | Vmax (Liver microsome [7]): 217 pmol/min | Km (Liver microsome [8]): 4.93 µM | Km [9]: 5.88 µM | Drug metabolism [10]: metabolite_not_detected | Drug metabolism (Cytochrome P450 2E1): metabolite_not_detected | Drug metabolism [11]: metabolite_detected
